The values that follow come from PubChem BioAssay AID719 (SRMLSC, 2007).

Among all 85,000 compounds or so, about 940 (1.1%) were called active. The sample as a whole holds a higher share of actives than the screen did. A number with no mark means an inactive call.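 How the source made its calls: active means viability at or below 50% in the single dose screen; inactive means viability above 50%.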

This test can be described thus: antiproliferative effect on LL 47 fibroblasts – human, LL 47 cells, CellTiter-Glo luminescence, primary screen (AID 719).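 Further: compound exposure lasted 72 h before the ATP readout; 100% = median luminescence of untreated cell-only wells.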 The conditions noted are these: LL 47 human lung fibroblast viability, ATP luminescence; at 10 µM; active compounds read low. The method, boiled down:
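test system = LL 47 human lung fibroblasts | amount = 1,150 fibroblasts seeded per well | medium = 15% FBS in IMEM | times = overnight cell rest, 72 h compound treatment at 37 °C | measured by = CellTiter-Glo luminescence measuring cellular ATP | read-out = viability percentage against median untreated-cell control | benchmarks = cell-only wells, no compound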
For orientation: Cellular ATP, detected with luciferase, serves as a proxy for viable cell number.
The term viability denotes a read-out of living cells in per cent, often relative to untreated cells. Take `CCc1ccc2c(c1)C1(NN=C(c3ccccc3)S1)C(=O)N2` (stereo unspecified): the viability was 32.1% (active).
With `c1ccc(-n2nc3ccccc3n2)cc1`, the viability is 100%.
Consider `CCOC(=O)Nc1sc(C(=O)N(C)C)c(C)c1C(=O)OCC`, for which the viability is 89.5%.
The value for `N/C(=N\OC(=O)Nc1ccc(Cl)c(Cl)c1)c1ncc(C(F)(F)F)cc1Cl` was 97.2%.
Turning to `O=C(CC(O)(C(F)(F)F)C(F)(F)F)Nc1ccc(Cl)c(Cl)c1`, the viability is 22.4% (active).
On to `O=C(c1cccc(S(=O)(=O)N2CCOCC2)c1)N1CCOCC1`, for which the viability was 104%.
Consider `COc1ccc(C(=O)Nc2ccc(F)cc2F)cc1`, for which the viability is 99.5%.
For `Cc1ccc(C)c(NC2=NCC(=O)N2c2ccc3c(c2)OCCO3)c1`, the viability is 120%.
The value for `CCOC(=O)N1CCN(C(=O)c2n[nH]c(=O)c3ccccc23)CC1` was 97.5%; that for `O=C(CCn1c(SCC(=O)c2ccccc2)nc2ccccc2c1=O)NCc1ccc(F)cc1` was 103%; that for `O=C1Nc2ccccc2C12Nc1ccccc1S2` (stereo unspecified) was 92.1%.
The value for `COc1cccc(-c2nnc(NC(=O)c3ccc(S(=O)(=O)N(CC(C)C)CC(C)C)cc3)o2)c1` was 8.59% (active); that for `COc1ccc(-c2nc3ccccc3n2CCC(C)C)cc1OC` was 99.3%; that for `COc1ccccc1NC1=NC2(CCCC2)N=C(N)N1` was 93%.
On to `CCCCNS(=O)(=O)c1ccc(S(=O)(=O)n2cnc3ccccc32)cc1`, for which the viability is 107%.
Take `COc1cccc(NC(=O)CN(C)S(=O)(=O)c2ccc(C)cc2)c1`: the viability was 93.1%.
As for `Cc1ccc(OCC(=O)N/N=C\c2ccco2)c(C)c1`, the figure is 108%.
Turning to `CCOc1cccc(-n2nnnc2-c2ccc(OC)cc2)c1`, the viability was 47.7% (active).
As for `Cc1ccc(-c2cc(C(=O)NCC3CCCO3)c3ccccc3n2)o1` (stereo unspecified), the figure is 98.3%.
Consider `CCN1CCN(C(c2cccnc2)c2cc(Cl)c3cccnc3c2O)CC1` (stereo unspecified), for which the viability was 75.3%.
In the case of `O=C(/C=C/NNC(=O)c1cccc(Br)c1)c1ccccc1`, the viability was 80.9%.
Take `Cc1cccc(NC(=O)Nc2cccc(Oc3c(F)c(F)c(F)c(F)c3F)c2)c1`: the viability was 49.6% (active).
On to `CC1=NN(/C(=N\c2nnc(C)s2)Nc2ccccc2)[C@H](c2ccc(C)cc2)S1`, for which the viability is 89.1%.
On to `Cc1ccc(NC(=O)CCN2CCc3ccccc3C2)cc1`, for which the viability is 94.5%.
The value for `Cc1cc(Cl)c(S(=O)(=O)N(C)C)cc1OCC(N)=O` was 101%.
Take `Cc1nc(NC(=O)C2CCCCC2)sc1C`: the viability is 108%.
With `Cc1cc(C)c2c(n1)nn1c(N3CCN(c4cccc(Cl)c4)CC3)cc(C)nc21`, the viability is 36.8% (active).
Consider `CCn1c(=O)c(=O)n(CC)c2cc(S(=O)(=O)N3CCc4ccccc43)ccc21`, for which the viability is 70.5%.
As for `Cc1sc2nc(SCC(N)=O)n(C)c(=O)c2c1C`, the figure is 93.8%; as for `O=C1C=C(c2ccc(Cl)cc2)C(=O)N1Nc1ccccc1`, 49.3% (active).
Regarding `CS(=O)(=O)n1nc(-c2ccccc2)nc1NCc1ccco1`, the viability is 105%.
As to `COc1cccc(NC(=O)Cc2ccc(C)cc2)c1`, the viability was 91.5%.
Consider `O=C1CCCCC(=O)c2ccccc2N1`, for which the viability is 96.7%.
As for `O=C(NCCN1CCN(Cc2ccccc2)CC1)c1cc2c(=O)[nH]c3ccccc3c2s1`, the figure is 42.8% (active).
Turning to `Cc1nc(SCC(=O)Nc2cc(C)on2)c2c3c(sc2n1)CCCC3`, the viability is 94.8%.
On to `N=c1c2c(-c3ccccc3)c(-c3ccccc3)n(Cc3ccccc3)c2ncn1CCCO`, for which the viability was 39% (active).
Take `Cn1c(=O)n(C)c2cc(C(=O)Nc3ccc4c(c3)OCO4)ccc21`: the viability is 48.5% (active).
As for `COC(=O)c1sc(NC(=O)c2ccc(OC)cc2OC)nc1C`, the figure is 91.9%; as for `CCOC(=O)c1sc(NC(=O)CCN2CCOCC2)c(C(=O)OCC)c1C`, 80.1%; as for `OC(CN=c1sc2ccccc2n1CC(O)COc1ccccc1)COc1ccccc1` (stereo unspecified), 86%.
The value for `COc1ccc(C)cc1S(=O)(=O)NCCc1ccccc1` was 97.6%.
Regarding `Cc1ccc(C)c(N2C(=O)CS/C2=N\NC(=O)c2ccccc2Cl)c1`, the viability is 101%.
As for `COC(=O)c1cccc(-n2[nH]nnc2=S)c1`, the viability was 102%.
Regarding `O=c1c2ccccc2nc(N/N=C/c2ccccc2)n1O`, the viability was 99.1%.
The value for `COc1ccc(CC(=O)Nc2ccc(-c3nnc(-c4ccc(C)cc4)o3)cc2)cc1` was 30.9% (active).
The value for `COC(=O)C1=C(C(=O)OC)C2(OC1c1ccc(Br)cc1)C(=O)c1ccccc1C2=O` (stereo unspecified) was 105%; that for `CCOc1ccc(Cn2nnc(C(=O)Nc3ccc(OC)cc3OC)c2N)cc1` was 81.2%; that for `CCOC(=O)N1CCN(C(=O)c2nn(-c3ccc(C)cc3)c(=O)c3c2c2ccccc2n3C)CC1` was 19.7% (active).
For `CCCCN(CCCC)C(=O)CCS(=O)(=O)c1ccc2c(c1)n(C)c(=O)c(=O)n2C`, the viability was 96.8%.
As to `COc1ccc(Br)cc1CN1CCN(C(=O)c2cccc(OC)c2OC)CC1`, the viability is 94.1%.
Turning to `COC(=O)c1cc2nc(-c3ccccc3)cc(C(F)(F)F)n2n1`, the viability is 97.7%.
On to `O=C(CSc1nnc(Cc2ccccc2)n1-c1ccccc1)N1CCOCC1`, for which the viability is 109%.
As to `CCCn1c(C(Cc2ccccc2)NC(=O)COC)nc2ccccc21` (stereo unspecified), the viability was 93.2%.
Regarding `O=C(C(NS(=O)(=O)c1cccc2nsnc12)c1ccccc1)N1CCN(c2ccccc2)CC1` (stereo unspecified), the viability is 94.9%.
On to `CC(C)C(=O)NC(NC(=S)NC1CCS(=O)(=O)C1)C(Cl)(Cl)Cl` (stereo unspecified), for which the viability is 104%.
On to `Nc1c(C(=O)NCc2ccccc2)nnn1Cc1cccc(Cl)c1`, for which the viability was 44.6% (active).
For `CCOC(=O)c1nnn(-c2nonc2-n2cccc2)c1CN1CCC(C(=O)OCC)CC1`, the viability is 95%.
As for `CCOC(=O)c1sc(NC(=O)c2ccncc2)nc1C`, the figure is 98.9%.
On to `CCCn1c(=O)c2ccccc2n2c(SCC(=O)/C(C#N)=C(\C)N)nnc12`, for which the viability was 93.4%.
In the case of `O=C(Cn1c(-c2cscn2)nc2ccccc21)Nc1ccc(Cl)cc1`, the viability is 90.7%.
With `CC1CN(S(=O)(=O)c2ccccc2)C(C)CN1S(=O)(=O)c1ccccc1` (stereo unspecified), the viability was 93.9%.
As to `CC(C)CCNc1nc(N2CCCC2)c2c(c1C#N)CCN(C)C2`, the viability is 30.8% (active).
With `COc1ccc(CN(CC(=O)NC2CCCC2)C(=O)CCC(=O)Nc2cc(C)on2)cc1`, the viability was 101%.
As for `Cc1nc(NC(=O)CN(C)S(=O)(=O)c2ccc(Cl)cc2)sc1C`, the viability is 98.6%.
In the case of `COC(=O)Nc1nc2ccc(Sc3ccccc3)cc2[nH]1`, the viability was 47.2% (active).
As for `Cc1cc(C(=O)OC(C)C(=O)Nc2cccc(S(=O)(=O)N3CCOCC3)c2)c(C)o1` (stereo unspecified), the viability was 30.6% (active).
The value for `COc1ccc(-c2nnc(SCc3cccnc3)o2)cc1` was 105%; that for `CCCNC(=O)CN(Cc1ccccc1F)S(=O)(=O)c1ccc(C)cc1` was 105%.
As to `CCOc1ccc(NC(=O)C2CCCN(C(=O)Nc3ccccc3)C2)cc1` (stereo unspecified), the viability is 105%.
With `COC(=O)c1cc(OC)ccc1-c1ccc(OC)cc1`, the viability is 90.1%.
In the case of `C=C1c2cc(CC)ccc2NC(=O)N1c1ccc(C)cc1`, the viability was 102%.
Regarding `CN(C)CCNC(CC(=O)Nc1ccc(Cl)c(Cl)c1)C(=O)O` (stereo unspecified), the viability is 102%.
For the compound `O=C(CN1CCCCCC1)N1c2ccccc2Sc2ccc(C(F)(F)F)cc21`, the viability is 96%.
Turning to `Cc1ccc(N(Cc2ccc(C(=O)Nc3ccccc3C(=O)NCc3ccco3)cc2)S(C)(=O)=O)cc1C`, the viability is 97%.
As for `O=C(Nc1cccc(F)c1)c1ccc(S(=O)(=O)N2CCCC2)cc1`, the figure is 109%.
Take `CCOC(=O)N1CCN(S(=O)(=O)c2ccc(C(=O)Nc3ccc(F)cc3F)cc2)CC1`: the viability is 47.5% (active).
As to `CCOC(=O)c1c(N=CN(C)C)c(C#N)c2n1CCCC2`, the viability is 98.2%.
Turning to `COc1cccc2cc(C(=O)N3CCN(C(=O)c4ccccc4)CC3)c(=O)oc12`, the viability is 92.4%.
The value for `OC(CNCC1CCCO1)Cn1c2ccc(Br)cc2c2cc(Br)ccc21` (stereo unspecified) was 2.96% (active); that for `N=c1c2c3c(sc2nc2n1CCCCC2)CCCC3` was 102%; that for `COc1ccc(-c2cc(C(F)(F)F)nc(NCc3cccnc3)n2)cc1` was 87.3%.
As for `CC/C(O)=N\S(=O)(=O)c1ccc(N=NN(C)C)cc1`, the figure is 97.5%; as for `CCCCOc1ccc(N(CC(=O)NCC2CCCO2)C(=O)CCC(=O)Nc2cc(C)ccn2)cc1` (stereo unspecified), 91.1%.
As for `CCC(=O)Nc1sc(C(=O)N2CCCCC2)c(C)c1C#N`, the figure is 98%; as for `Cc1ccc(-n2c(CNc3ccc(F)cc3)nnc2SCC(=O)N2CCOCC2)cc1`, 2.59% (active); as for `CN(Cc1ccccc1)C(=O)COc1ccccc1`, 104%.
With `CC1=C(C(=O)Nc2ccccc2)C(c2ccco2)C(C#N)=C(SCC(N)=O)N1` (stereo unspecified), the viability was 88.2%.
With `OCCCN1c2ccccc2Nc2nnc(-c3ccccc3)cc21`, the viability was 89.3%.
As for `CO/N=C(/CS(=O)(=O)c1ccc(Br)cc1)c1ccc(OC)cc1`, the figure is 90.9%; as for `CCOc1ccc(NS(=O)(=O)c2ccc(OCC(=O)NCCCOC)cc2)cc1`, 40.2% (active); as for `CCOc1cc(NC(=O)c2cnccn2)c(OCC)cc1NC(=O)c1ccc(C)cc1`, 97.9%.
With `C/C(=N\NC(=O)c1ccc(C)cc1)C1C(=O)c2ccccc2C1=O`, the viability is 103%.
In the case of `CCC(C(=O)NCc1ccc(OC)cc1)n1nc(C)n2c(cc3occc32)c1=O` (stereo unspecified), the viability was 95.5%.
Consider `COc1ccc(Nc2ncc(C(=O)N3CCN(c4ccccc4OC)CC3)c3ccccc23)cc1`, for which the viability was 100%.
Turning to `Cc1ccc(Nc2nnc(SCc3ccccc3)s2)cc1`, the viability was 102%.
Regarding `COCCn1c(SCc2nnc(-c3ccc(OC)c(OC)c3)o2)nc2sc3c(c2c1=O)CCC3`, the viability is 99.8%.
